Test results published in ChEMBL document CHEMBL4017546, “Small-Molecule Inhibitors of the CD40-CD40L Costimulatory Protein-Protein Interaction” (J Med Chem, 2017).
Converted amounts (≈) assume the structure as drawn. The source made the active and inactive calls. No cut-off for these calls is given here.

What was measured:
[1] = Inhibition of human Fc-conjugated TNF-R/FLAG-tagged biotinylated TNFalpha protein-protein interaction incubated for 1 hr by ELISA-type assay
[2] = system: THP-1; assay: Cytotoxicity against human THP1 cells assessed as reduction in cell viability at 100 to 200 uM after 48 hrs by MTT assay; type: cell-based; settings: thp-1, 48 h
Summary of the method: (§1)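 THP-1 cells grown in RPMI-1640 with 10% FBS, starved 24 h in FBS-free medium, then seeded at 50,000 cells/well with compounds diluted in the same medium. Incubated 48 h at 37°C, MTT added for a further half hour, formazan read at 490 nm. Data converted to percent inhibition; duplicate or triplicate wells, at least three independent experiments.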

[3] = target: MAC1-CD40L (Homo sapiens) (UniProt P05107+P11215+P29965); assay: Inhibition of human Fc-conjugated Mac1/FLAG-tagged biotinylated CD40L protein-protein interaction incubated for 1 hr by ELISA-type assay
Chain of MAC1-CD40L (Homo sapiens) (P05107 whole entry, looked up, other chains not shown): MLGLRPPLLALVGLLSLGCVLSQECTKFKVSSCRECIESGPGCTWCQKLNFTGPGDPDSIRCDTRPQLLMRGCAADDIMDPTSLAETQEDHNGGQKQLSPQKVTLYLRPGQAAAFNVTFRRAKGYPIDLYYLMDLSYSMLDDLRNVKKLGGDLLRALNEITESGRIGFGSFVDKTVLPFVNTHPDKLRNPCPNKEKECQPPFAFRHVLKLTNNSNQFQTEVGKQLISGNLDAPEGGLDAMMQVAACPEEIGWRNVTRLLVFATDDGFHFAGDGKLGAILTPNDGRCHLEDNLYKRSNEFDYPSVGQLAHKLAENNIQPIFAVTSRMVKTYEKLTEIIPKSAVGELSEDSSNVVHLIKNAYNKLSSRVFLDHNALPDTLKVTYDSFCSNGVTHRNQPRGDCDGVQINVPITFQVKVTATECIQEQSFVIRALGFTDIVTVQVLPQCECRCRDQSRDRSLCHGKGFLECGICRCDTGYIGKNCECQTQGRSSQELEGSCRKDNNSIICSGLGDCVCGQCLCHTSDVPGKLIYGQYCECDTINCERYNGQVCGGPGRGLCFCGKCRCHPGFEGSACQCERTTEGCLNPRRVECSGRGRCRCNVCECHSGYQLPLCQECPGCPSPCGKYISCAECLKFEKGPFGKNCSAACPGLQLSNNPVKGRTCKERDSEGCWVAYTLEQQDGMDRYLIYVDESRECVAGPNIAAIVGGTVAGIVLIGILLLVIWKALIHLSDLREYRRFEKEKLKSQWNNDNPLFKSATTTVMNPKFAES
Chain of MAC1-CD40L (Homo sapiens) (P29965 whole entry, looked up, other chains not shown): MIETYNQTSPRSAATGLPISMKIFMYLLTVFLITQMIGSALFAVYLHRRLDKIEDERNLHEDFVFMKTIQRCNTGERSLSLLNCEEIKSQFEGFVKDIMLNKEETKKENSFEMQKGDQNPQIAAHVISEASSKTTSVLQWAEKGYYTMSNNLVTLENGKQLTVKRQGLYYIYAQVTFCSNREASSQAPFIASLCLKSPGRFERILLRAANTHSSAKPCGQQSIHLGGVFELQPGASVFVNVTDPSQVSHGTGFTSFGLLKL
Summary of the method: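 Fc-conjugated Mac-1 coated overnight at 4°C at 0.4 µg/mL; blocked with PBS/Tween/BSA. FLAG-tagged CD40L at 0.2 µg/mL added with graded compound in HEPES binding buffer (pH 7.2) for 1 h. Detection with anti-FLAG HRP/TMB at 450 nm. Data converted to percent inhibition and fitted to a log inhibitor curve.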

[4] = organism: Homo sapiens; assay: Selectivity ratio of IC50 for human Fc-conjugated TNF-R/FLAG-tagged biotinylated TNFalpha protein-protein interaction to IC50 for human Fc-conjugated CD40/FLAG-tagged biotinylated CD40L costimulatory protein-protein interaction
Summary of the method: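 Cell-free plate binding: TNF-R-Fc and CD40-Fc each coated at 0.3 µg/mL. FLAG-tagged TNF-α or CD40L, each at 0.02 µg/mL, added with graded compound for 1 h in HEPES buffer, pH 7.2. Anti-FLAG HRP/TMB detection at 450 nm. IC50s come from log inhibitor fits.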

[5] = target: T1, CD40-CD40L (Homo sapiens, UniProt P25942+P29965); assay: Inhibition of human Fc-conjugated CD40/FLAG-tagged biotinylated CD40L costimulatory protein-protein interaction incubated for 1 hr by ELISA-type assay
[6] = target: T1, CD40-CD40L; assay: Inhibition of interaction of CD40 (unknown origin) transfected in HEK Blue cells with recombinant human CD40L assessed as reduction in CD40L-induced NF-kappaB activation after 18 hrs by spectrophotometry based SEAP reporter gene assay; type: cell-based
[7] = target: T1, CD40-CD40L; assay: Inhibition of interaction of CD40 in promoter/enhancer region of aicda-fused Ds-Red reporter transfected human B cells with recombinant human CD40L assessed as reduction in CD40L/IL-4-induced B cell activation by measuring AID expression after 2 days by flow cytometric analysis
Summary of the method: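 Primary human B cells transduced by spinoculation (1.5 h, 2,500g, 32°C, polybrene 8 µg/mL) with aicda promoter/enhancer–DsRed lentivirus. Cells at 1.25 × 10^5/mL in IMDM with 10% FBS, stimulated with IL-4 and CD40L (each 0.2 µg/mL) plus graded compound for 2 days at 37°C. DsRed read by flow cytometry. Anti-CD40L mAb 33.3 nM and CpG 1 µg/mL as controls; n=3.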

[8] = Elimination half life in C57BL6 mouse at 60 mg/kg, sc administered as single dose measured up to 24 hrs by HPLC analysis; type: ADME, organism-based; settings: in vivo, read-out: beta t1/2 (converted)
Summary of the method: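 Single s.c. dose of 1.6 mg/mouse (~60 mg/kg) in 250 µL 20% w/v HPβCD to male C57BL/6 mice, 10 weeks old (n = 4). Tail blood (50 µL) drawn at 0, 0.5, 1, 2, 4, 6 and 24 h. Plasma quantified by C18 HPLC (60:40 water:acetonitrile with 2.0 mM ammonium acetate, 254 nm), calibration linear over 1 to 500 µg/mL.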

[9] = target: T1, CD40-CD40L; assay: Inhibition of interaction of CD40 in human B cells with recombinant human CD40L assessed as reduction in CD40L-induced cell proliferation after 48 hrs by BrdU incorporation-based ELISA
Summary of the method: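 CD19+ B cells from healthy-donor PBMC (magnetic bead selection, >90% CD19+) at 2 × 10^5 cells/mL in IMDM with 10% FBS, ITS and rhIL-4 at 0.2 µg/mL. Activated with rhCD154 (MegaCD40L) at 0.1 µg/mL plus graded compound for 48 h. BrdU then added for another 48 h; incorporation read by colorimetric ELISA.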
Target sequence in this assay (P25942 21-277 limits assumed): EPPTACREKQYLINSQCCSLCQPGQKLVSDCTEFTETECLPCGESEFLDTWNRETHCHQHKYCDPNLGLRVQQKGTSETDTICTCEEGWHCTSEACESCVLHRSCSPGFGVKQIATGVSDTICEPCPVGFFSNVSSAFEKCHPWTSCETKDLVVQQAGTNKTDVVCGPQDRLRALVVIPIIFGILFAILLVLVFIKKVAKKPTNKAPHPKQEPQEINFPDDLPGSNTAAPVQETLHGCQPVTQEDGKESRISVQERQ
Target sequence in this assay (P29965 113-261 partner limits assumed): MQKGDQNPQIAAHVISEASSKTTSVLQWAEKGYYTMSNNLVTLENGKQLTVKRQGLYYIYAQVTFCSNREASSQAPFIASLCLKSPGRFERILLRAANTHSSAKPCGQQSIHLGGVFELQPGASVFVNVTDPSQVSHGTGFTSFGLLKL

[10] = system: Mus musculus; assay: Toxicity in C57BL6 mouse implanted with BALB/c mouse skin graft at 30 mg/kg, sc administered daily for 2 weeks; type: organism-based; settings: in vivo, 336 h
Summary of the method: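 C57BL/6 recipients carried full-thickness BALB/c ear skin grafts on the dorsal thorax. They received CTLA4-Ig 250 μg on days 0, 2, 4 and 6, plus compound at 30 mg/kg s.c. daily in 20% w/v HPβCD over two weeks, and were watched for signs of toxicity. 5–8 mice per group.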

[11] = target: T1, CD40-CD40L; assay: Inhibition of interaction of CD40 in human THP-1 cells with recombinant human CD40L assessed as reduction in CD40L-induced […] upregulation after 48 hrs by DAPI-staining based flow cytometric analysis; type: cell-based
Summary of the method: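 THP-1 cells serum-starved 24 h, then stimulated with rhCD154 (MegaCD40L) at 0.5 µg/mL plus graded compound in FBS-free RPMI for 48 h at 37°C, 5% CO2. Stained for HLA-DR, then DAPI just before flow cytometry. Marker quantified in live (DAPI-negative) cells.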
Target sequence in this assay (P25942 21-277 limits assumed): as the sequence (P25942 21-277 limits assumed) above
Target sequence in this assay (P29965 113-261 partner limits assumed): as the sequence (P29965 113-261 partner limits assumed) above

[12] = system: Salmonella typhimurium; assay: Mutagenicity in Salmonella typhimurium TA100 up to 500 uM measured daily up to day 6 by Ames test; type: toxicity; settings: salmonella enterica subsp. enterica serovar typhimurium
Summary of the method: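 Muta-Chromplate Ames format with S. typhimurium TA-100, reconstituted and grown overnight (16–18 h) at 37°C, then added to reaction mixture with compound at 0.1 to 500 μM (DMSO ≤2.5% final). Plated one plate per condition, incubated at 37°C, positive wells counted daily. Controls were background, NaN3 positive and sterility plates; significance from the manufacturer's tables.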

[13] = system: Mus musculus; assay: In vivo inhibition of alloantigen-induced T cell response in sc dosed BALB/c mouse injected with DBA-2 mouse splenocytes assessed as reduction in splenocyte-mediated increase in draining popliteal lymph node cells administered as bid from 1 day before alloantigen challenge to 3 days post alloantigen challenge; type: functional, organism-based
Summary of the method: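 Female BALB/c recipients (10–12 weeks) got a footpad injection of 1 × 10^7 splenocytes from male DBA-2 donors. Compound given s.c. at 20–60 mg/kg b.i.d. from day -1 to 3 in 20% HPβCD; MR-1 anti-CD40L (20 mg/kg, days -1 and 0) as positive control. Draining popliteal nodes taken 3 days after challenge and cells counted; n = 3–4 per group, mean ± SD.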

[14] = Solubility of the compound in water; type: physicochemical; settings: buffer
Summary of the method: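 Saturated solution in distilled water, concentration measured by C18 HPLC (60:40 water:acetonitrile, 2.0 mM ammonium acetate, UV 254 nm). Calibration standards were made from known amounts dissolved in 20% w/v aqueous HPβCD. Compounds were tested as triethylamine salts unless stated otherwise.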

[15] = system: THP-1; assay: Cytotoxicity against human THP1 cells assessed as reduction in cell viability at 100 uM after 48 hrs by MTT assay; type: cell-based; settings: thp-1, 48 h; summary of the method: as §1
[16] = target: T1, CD40-CD40L; assay: Ratio of IC50 for human Fc-conjugated CD40/FLAG-tagged biotinylated CD40L costimulatory protein-protein interaction in presence of Triton-X 100 to IC50 for human Fc-conjugated CD40/FLAG-tagged biotinylated CD40L costimulatory protein-protein interaction in absence of Triton-X 100; type: protein assay
Summary of the method: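 CD40-Fc (0.3 µg/mL) coated, FLAG-CD40L (0.02 µg/mL) binding, 1 h, anti-FLAG HRP/TMB read at 450 nm. Run with and without the non-ionic detergent Triton X-100 at 0.01% to test for colloidal aggregation. IC50 taken from log inhibitor vs. response fits in each condition.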
Target sequence in this assay (P25942 21-277 limits assumed): as the sequence (P25942 21-277 limits assumed) above
Target sequence in this assay (P29965 113-261 partner limits assumed): as the sequence (P29965 113-261 partner limits assumed) above

Row | Molecule | IC50 [1] | inhibition [3] | Ratio IC50 [4] | IC50 [5] | IC50 [6] | inhibition [6] | inhibition [5] | also measured
1 | Nc1ccc(C(=O)Nc2ccc(-c3ccc(C(=O)Nc4cccc5cccc(S(=O)(=O)O)c45)cc3)cc2)cc1 | 887 µM | Active | > 100 | 301 µM |  |  |  | Activity [2]: Toxic
2 | O=C(Nc1ccc2c(O)c(/N=N/c3ccc(/N=N\c4ccc(S(=O)(=O)O)cc4)cc3S(=O)(=O)O)c(S(=O)(=O)O)cc2c1)Nc1ccc2c(O)c(/N=N/c3ccc(/N=N\c4ccc(S(=O)(=O)O)cc4)cc3S(=O)(=O)O)c(S(=O)(=O)O)cc2c1 |  | Active |  | 2.26 µM | 42.7 µM | Dose-dependent effect |  | 
3 | O=C(Nc1ccc(C(=O)Nc2cccc3cccc(S(=O)(=O)O)c23)cc1)c1ccc([N+](=O)[O-])cc1 | > 1000 µM | Active | > 100 |  |  |  |  | 
4 | COC(=O)c1ccc(C(=O)Nc2ccc(-c3ccc(C(=O)Nc4cccc5cccc(S(=O)(=O)O)c45)cc3)cc2)cc1 | 992 µM | Active |  | 0.17 µM | 17.1 µM | Dose-dependent effect | Dose-dependent effect | IC50 [7]: 4.5 µM; inhibition [7]: Dose-dependent effect; half-life [8]: 2 h; inhibition [9]: Dose-dependent effect; Activity [10]: Non-Toxic; inhibition [11]: Dose-dependent effect; Activity [12]: Non-Toxic; inhibition [13]: Active; solubility [14]: 240 µM (≈ 139 µg/mL); Activity [15]: Non-Toxic
5 | O=C(Nc1ccc(-c2ccc(C(=O)Nc3cccc4cccc(S(=O)(=O)O)c34)cc2)cc1)c1ccc2[nH]nnc2c1 | > 1000 µM |  | > 100 | 0.99 µM |  |  | Dose-dependent effect | 
6 | O=C(Nc1ccc(-c2ccc(C(=O)Nc3ccc(S(=O)(=O)O)c4ccccc34)cc2)cc1)c1ccc([N+](=O)[O-])cc1 | 479 µM |  | > 100 | 2.33 µM |  |  | Dose-dependent effect | 
7 | CSCC[C@H](NC(=O)[C@@H](NC(=O)[C@H](Cc1ccc(O)cc1)NC(=O)[C@H](Cc1ccc(O)cc1)NC(=O)CNC(=O)[C@H](CCCCN)NC(=O)[C@H](CCCCN)NC(=O)[C@H](C)NC(=O)[C@H](Cc1c[nH]c2ccccc12)NC(=O)[C@H](CCC(N)=O)NC(=O)[C@H](CC(C)C)NC(=O)[C@@H](N)C(C)C)[C@@H](C)O)C(=O)N[C@@H](CCCCN)C(=O)N[C@@H](CO)C(=O)N[C@@H](CC(N)=O)C(=O)O |  |  |  |  |  |  | inactive | 
8 | O=C(Nc1ccc(-c2ccc(C(=O)Nc3ccc(C(=O)O)c4ccccc34)cc2)cc1)c1ccc([N+](=O)[O-])cc1 | > 1000 µM | Active |  | 0.36 µM | 9.4 µM | Dose-dependent effect | Dose-dependent effect | IC50 [7]: 15.9 µM; inhibition [7]: Dose-dependent effect; Activity [2]: Toxic; inhibition [9]: Dose-dependent effect; inhibition [11]: Dose-dependent effect; solubility [14]: 17 µM (≈ 9.04 µg/mL)
9 | H-VLQWAEKGYYTMSNN-OH |  |  |  | 154 µM |  |  |  | 
10 | O=C1OC2(c3ccccc31)c1cc(I)c(O)c(I)c1Oc1c2cc(I)c(O)c1I |  |  |  |  |  |  |  | Ratio IC50 [16]: 1.04
11 | O=C(Nc1ccc(-c2ccc(C(=O)Nc3cccc4cccc(S(=O)(=O)O)c34)cc2)cc1)c1ccc([N+](=O)[O-])cc1 | > 1000 µM | Active |  | 0.31 µM | 10.3 µM | Dose-dependent effect | Dose-dependent effect | IC50 [7]: 13.2 µM; inhibition [7]: Dose-dependent effect; inhibition [9]: Dose-dependent effect; inhibition [11]: Dose-dependent effect; Activity [12]: Non-Toxic; solubility [14]: 7 µM (≈ 3.97 µg/mL); Activity [15]: Non-Toxic
